Assay outcomes (PubChem)
An excerpt weighted towards active compounds, which were near 5.9% of everything screened.
T cruzi growth-1 = inhibitors of T. cruzi proliferation. T. cruzi beta-gal in NIH3T3, GalScreen luminescence, 90 h. inhibition, % at 8.34 µM. hit rate 5.9% among 77,000. AID 624255;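 active means mean inhibition above about 93%, with at least 55% of replicates each passing it, limit read from the data, passing the limit was not always enough; inconclusive means only one of those two conditions holds; inactive means neither condition holds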
Pf Dd2 inh = blocks growth of Plasmodium falciparum Dd2 parasites | P. falciparum Dd2 growth, SYBR Green, 72 h; active compounds read low | activity change, % at 10 µM | hit rate 2.3% among 94,000 | AID 1159554; in the data active means activity change below about -80%; inconclusive means no clear call, values can overlap the other calls
KDM4C inh = KDM4C (human) demethylase inhibition | hit rate 0.15% among 96,000 | Q9H3R0 | inhibition, % at 12.5 µM | GST-KDM4C 2-372, H3K9me3 peptide, LANCE TR-FRET;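 active means mean replicate inhibition above about 25%, with at least 55% of replicates also reaching it, limit read from the data, passing the limit was not always enough; inconclusive means only one of those two conditions met; inactive means neither condition met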
Target sequence (Q9H3R0 2-372 limits assumed): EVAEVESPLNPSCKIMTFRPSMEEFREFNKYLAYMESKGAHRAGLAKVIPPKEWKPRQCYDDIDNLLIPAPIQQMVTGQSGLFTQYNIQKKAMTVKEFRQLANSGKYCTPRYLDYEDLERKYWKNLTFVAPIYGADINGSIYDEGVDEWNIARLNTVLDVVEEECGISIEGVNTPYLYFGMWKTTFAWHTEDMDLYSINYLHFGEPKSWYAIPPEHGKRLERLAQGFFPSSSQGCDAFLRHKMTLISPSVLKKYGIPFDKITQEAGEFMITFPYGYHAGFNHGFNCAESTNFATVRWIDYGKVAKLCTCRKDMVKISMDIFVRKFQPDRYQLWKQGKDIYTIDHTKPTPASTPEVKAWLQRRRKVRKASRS
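System: N-terminal GST-fused human GASC-1 (KDM4C) fragment, residues 2-372; amount: enzyme final amount 10 nM; incubation: reaction 30 min RT, detection step 1 h RT; medium: HEPES buffer, pH 7.5, plus ascorbate; technique: LANCE TR-FRET, Eu antibody, ULight-streptavidin, EDTA, ex 340 nm, em 618/671 nm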
IDH1 mut inh = inhibitors of human IDH1 R132H. hit rate 0.18% among 70,000. O75874. IDH1 R132H reductase, diaphorase/resazurin fluorescence, 60 min. inhibition, % at 10 µM; in the data active means inhibition above about 34%; inconclusive means no clear call, values can overlap the other calls; inactive means below about 11%;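 further: 0% = DMSO and 100% = no enzyme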
Target sequence (O75874 whole entry R132H): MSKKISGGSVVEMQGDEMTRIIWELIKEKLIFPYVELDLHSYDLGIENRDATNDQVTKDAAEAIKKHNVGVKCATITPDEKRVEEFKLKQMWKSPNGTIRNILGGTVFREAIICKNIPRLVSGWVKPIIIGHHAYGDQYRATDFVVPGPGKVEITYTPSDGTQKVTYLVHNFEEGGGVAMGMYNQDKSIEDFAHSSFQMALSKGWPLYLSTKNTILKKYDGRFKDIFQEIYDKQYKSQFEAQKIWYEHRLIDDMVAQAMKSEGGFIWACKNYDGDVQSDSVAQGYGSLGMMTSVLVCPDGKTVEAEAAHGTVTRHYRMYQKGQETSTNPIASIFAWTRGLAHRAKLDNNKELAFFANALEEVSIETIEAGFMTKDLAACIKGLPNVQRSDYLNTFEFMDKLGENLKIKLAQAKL
T cruzi growth-2 = Trypanosoma cruzi proliferation inhibition; inhibition, % at 8.35 µM; T. cruzi beta-gal in NIH3T3, GalScreen luminescence, 90 h; AID 651739; hit rate 72% among 5,600; shares compounds with T cruzi growth-1;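 active means mean replicate inhibition above about 95% and at least 55% of replicates individually reaching it, limit read from the data; inconclusive means only one of the two criteria is met; inactive means neither criterion is met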
T cruzi growth-3 = blocks T. cruzi growth in NIH3T3 host cells | shares compounds with T cruzi growth-1 | T. cruzi beta-gal in NIH3T3, GalScreen luminescence, 90 h | hit rate 21% among 5,600 | AID 651740 | inhibition, % at 2.09 µM;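 active means mean inhibition above about 95%, with at least 55% of replicates also reaching it, limit read from the data; inconclusive means meets just one of the two conditions; inactive means meets neither condition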;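 further: plate controls were neutral control median for no effect and positive control median for full effect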
3T3 cytotox = NIH/3T3 (mouse) viability loss | shares compounds with T cruzi growth-1 | NIH/3T3 viability, CellTiter-Glo ATP luminescence, 90 h | cytotoxicity (signal decrease), % at 8.35 µM | hit rate 14% among 5,600 | AID 651742;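 active means mean signal decrease across replicates above about 35% based on untreated-well scatter, with enough replicates individually passing, limit read from the data; inconclusive means no rule stated though some were filed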;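 further: 0% = median of neutral control wells and 100% = median of positive control wells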
3T3 cytotox 2 = NIH/3T3 (mouse) viability loss. shares compounds with T cruzi growth-1. NIH/3T3 viability, CellTiter-Glo ATP luminescence, 90 h. inhibition, % at 24.9 µM. hit rate 56% among 5,600;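 active means mean loss of cell viability signal at or above a set limit, and enough replicates individually reaching it; inconclusive means meets only the mean limit or only the replicate share; inactive means meets neither condition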;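 further: 0% = median of neutral control wells and 100% = median of positive control wells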
Starred values were filed as active, the others as inactive; ? = inconclusive; . = not tested or not shown.

SMILES	T cruzi growth-1	Pf Dd2 inh	KDM4C inh	IDH1 mut inh	T cruzi growth-2	T cruzi growth-3	3T3 cytotox	3T3 cytotox 2
CCCN(C)C[C@@H]1Oc2cc(C#Cc3ccccc3)ccc2S(=O)(=O)N([C@H](C)CO)C[C@@H]1C	43.9	-77.7	-3.2	0.7	.	.	.	.
CC(C)NC(=O)Nc1ccc2c(c1)C(=O)N([C@H](C)CO)C[C@H](C)[C@@H](CN(C)C(=O)Nc1ccc(C(F)(F)F)cc1)OCCCC[C@H](C)O2	97.6*	-45.9	-1.8	.	97.8*	94.5	12.5	4.6
COc1ccc(NC(=O)Nc2ccc3c(c2)C(=O)N([C@@H](C)CO)C[C@@H](C)[C@@H](CN(C)C(=O)Nc2ccc(C(F)(F)F)cc2)OCCCC[C@@H](C)O3)cc1	?	-56.1	-1.9	.	101.5*	106.9*	7.9	3.2
COc1ccc(C(C)NC(=O)c2cc(-c3ccccn3)nc3ccc(Br)cc23)cc1OC (stereo not drawn)	.	.	.	-0.3	.	.	.	.
O=C(CC(C(=O)O)N1CCCCC1)Nc1cccc([N+](=O)[O-])c1 (stereo not drawn)	.	.	.	-0.2	.	.	.	.
C[C@H]1CN([C@@H](C)CO)S(=O)(=O)c2ccc(C#Cc3ccccc3F)cc2O[C@@H]1CN(C)C(=O)Cc1ccncc1	.	-50.7	-1.9	0.3	.	.	.	.
CCCNC(=O)C[C@H]1C[C@H]2c3cc(NC(=O)Nc4ccc(OC)cc4)ccc3O[C@H]2[C@H](CO)O1	37.1	-2.9	-1.7	0.1	.	.	.	.
Cc1cc(Cl)ccc1OCC(=O)Nc1cccc(NC(=O)c2ccccc2C)c1	.	.	.	0.5	.	.	.	.
COc1ccc(-c2ccccc2[C@H]2[C@@H](C#N)N(C(=O)C3CCC3)[C@H]2CO)cc1	.	-2.6	-0.6	.	.	.	.	.
Cc1nc(SCC(=O)Nc2ccc(I)cc2)nc2c1CCCC2	.	.	.	-0.3	.	.	.	.
C[C@@H]1CN([C@H](C)CO)S(=O)(=O)c2ccc(C#CC(C)(C)O)cc2O[C@H]1CN(C)C(=O)C1CC1	104.6*	8.2	-1.9	.	44.7	7.8	29.1	42.4*
CC(C)CC#Cc1ccc2c(c1)O[C@@H](CN(C)C(=O)Nc1ccccc1F)[C@H](C)CN([C@@H](C)CO)S2(=O)=O	108.3*	-59.9	-0.2	-0.2	107.6*	75.8	24.5	100.6*
CC1(C(=O)c2ccccc2)C2c3c(ccc4ccccc34)OC(=O)C21C(=O)c1ccco1 (stereo not drawn)	.	.	.	1.8	.	.	.	.
CN1c2ccc(-c3ccccc3)cc2[C@H]2[C@H](CCN2C(=O)Cc2cccnc2)[C@@H]1CO	107.3*	9.3	2.3	.	110.7*	96.6*	-24.0	-13.1
Cc1ccc(-c2ccc3c(c2)O[C@H](CN(C)C(=O)C2CCC2)[C@H](C)CN([C@H](C)CO)S3(=O)=O)cc1	86.6	-26.4	-1.4	1.2	.	.	.	.
N#C[C@H]1[C@H](c2ccc(C#Cc3ccccc3F)cc2)[C@@H](CO)N1C(=O)c1cccnc1	?	-37.6	-0.5	.	105.2*	68.5	3.7	5.3
Cc1ccc(S(=O)(=O)N(C)C[C@H]2OCCCC[C@@H](C)Oc3ccc(NS(=O)(=O)c4cccs4)cc3C(=O)N([C@H](C)CO)C[C@@H]2C)cc1	46.2	-15.9	0.5	-1.2	.	.	.	.
C[C@@H]1CN([C@H](C)CO)C(=O)c2ccccc2-c2ccccc2CO[C@@H]1CN(C)C(=O)Nc1ccnc(N2CCOCC2)c1	?	-15.3	2.4	-0.1	89.0	32.8	-2.1	6.8
C[C@H](CO)N1C[C@H](C)[C@H](CN(C)Cc2cccc(C(F)(F)F)c2)Oc2ncc(/C=C/c3ccccc3)cc2C1=O	116.3*	-51.0	0.7	0.0	104.7*	112.0*	-18.7	80.1*
CC(C)(C)c1cc(C(C)(C)C)n(-c2ccc(-n3cccc3)cc2)n1	.	.	.	0.2	.	.	.	.
Cc1nn(C(C)C(=O)Nc2cc(C(F)(F)F)ccc2Cl)c(C)c1[N+](=O)[O-] (stereo not drawn)	.	.	.	-0.1	.	.	.	.
O=C(CCN1CCCCC1)NCC[C@H]1CC[C@H](NC(=O)Cc2cccnc2)[C@@H](CO)O1	-33.4	26.8	0.0	0.0	.	.	.	.
CC1=C(CC/C(C)=C/C(=O)O)[C@@]2(C)CCCC(C)(C)C2CC1 (stereo partly drawn)	.	.	.	1.0	.	.	.	.
CCCNC(=O)N1CCC2(CC1)CN(Cc1cccc(OC)c1)[C@H](CO)c1[nH]c3cc(OC)ccc3c12	.	-73.8	-0.8	.	.	.	.	.
O=C(C[C@H]1CC[C@@H]2[C@H](COC[C@H](O)CN2CCc2ccccc2)O1)NCc1ccc(Oc2ccccc2)cc1	102.7*	-8.1	1.0	.	101.7*	94.8	-0.4	106.6*
SMILES	T cruzi growth-1	Pf Dd2 inh	KDM4C inh	IDH1 mut inh	T cruzi growth-2	T cruzi growth-3	3T3 cytotox	3T3 cytotox 2
O=C1CC(c2nc3ccccc3n2CCCOc2ccccc2)CN1c1ccccc1 (stereo not drawn)	.	.	.	-0.5	.	.	.	.
C[C@H]1CN([C@@H](C)CO)C(=O)c2c(c3ccccc3n2C)-c2ccccc2CO[C@@H]1CN(C)Cc1cccc(F)c1	.	-74.8	-7.5	.	.	.	.	.
CC(C)CC#Cc1ccc2c(c1)O[C@@H](CN(C)Cc1cccnc1)[C@H](C)CN([C@H](C)CO)S2(=O)=O	86.7	.	-0.8	18.9	.	.	.	.
C[C@@H]1CN([C@H](C)CO)S(=O)(=O)c2ccc(C#CCN(C)C)cc2O[C@H]1CN(C)C(=O)C1CC1	89.5*	-12.1	0.4	.	?	80.4	-11.0	-2.3
COc1cc(NC(=O)COc2ccc(Cl)cc2)c(C(=O)O)cc1OC	.	.	.	0.0	.	.	.	.
O=C(COc1ccc(Cl)cc1Cl)Nc1ccc2oc(-c3ccncc3)nc2c1	.	.	.	-0.3	.	.	.	.
C[C@@H]1CN([C@@H](C)CO)C(=O)c2cccc(NC(=O)c3cnccn3)c2O[C@@H]1CN(C)Cc1ccc(Cl)c(Cl)c1	9.7	-58.1	0.8	.	.	.	.	.
O=C(C[C@@H]1C[C@H]2c3cc(NC(=O)NC4CCCCC4)ccc3O[C@H]2[C@@H](CO)O1)NCc1ccccn1	.	12.3	-2.0	0.1	.	.	.	.
C[C@H](CO)N1C[C@H](C)[C@H](CN(C)Cc2ccc(Oc3ccccc3)cc2)Oc2ccc(NC(=O)Cc3cn(C)c4ccccc34)cc2C1=O	?	-55.7	-1.0	.	103.8*	58.9	24.5	43.3*
C[C@H]1CN([C@@H](C)CO)C(=O)c2cc(NS(=O)(=O)c3ccc(F)cc3)ccc2O[C@@H]1CN(C)Cc1ccc(Cl)c(Cl)c1	?	-7.0	2.4	0.5	101.5*	73.3	24.6	98.2*
COc1ccccc1C#Cc1ccc2c(c1)O[C@@H](CN(C)Cc1ccccc1)[C@@H](C)CN([C@H](C)CO)S2(=O)=O	122.2*	-5.9	3.8	0.0	107.4*	112.8*	-26.7	-38.7
CCn1c(SCC(=O)Nc2ccccc2F)nnc1-c1ccccc1F	.	.	.	0.2	.	.	.	.
COc1ccc2c3c(n(C)c2c1)[C@@H](CO)N(C(=O)Nc1ccc(F)cc1)CC31CN(Cc2cccc(F)c2)C1	.	6.9	.	.	.	.	.	.
COc1ccc(OCC(=O)Nc2ccc3oc(-c4ccc(C)cc4C)nc3c2)cc1	.	.	.	0.7	.	.	.	.
C[C@@H]1CCCCO[C@@H](CN(C)C(=O)C2CCCCC2)[C@@H](C)CN([C@H](C)CO)C(=O)c2cc(NC(=O)Nc3ccc(C(F)(F)F)cc3)ccc2O1	117.4*	-49.8	19.6	.	86.6	63.3	29.6	25.6*
CC(C)NC(=O)N1[C@H](C#N)[C@@H](c2ccc(C#CC3CCCCC3)cc2)[C@H]1CO	53.6	-6.5	2.0	.	.	.	.	.
